In brackets after ≈: the same amount, converted by molar mass. Activity calls are given as the source filed them. The rule behind the calls is not given here. Where a SMILES comes first, the peptide text is derived from it. The star is where a group is joined. Boc = CC(C)(C)OC(=O)*; NHBn = c1ccc(CN*)cc1
Key:
Cryptococcus neoformans = assay: Antifungal activity against Cryptococcus neoformans ATCC 90113 assessed as inhibition of fungal growth by CLSI method; assay type: functional, organism-based
Staphylococcus aureus = assay: Antibacterial activity against methicillin-resistant Staphylococcus aureus ATCC 33591 assessed as inhibition of bacterial growth by CLSI method; assay type: functional, organism-based
Enterococcus = assay: Antibacterial activity against vancomycin resistant Enterococcus ATCC MP-1 assessed as inhibition of bacterial growth by CLSI method; assay type: functional, organism-based
Escherichia coli = assay: Antibacterial activity against Escherichia coli ATCC 35218 assessed as inhibition of bacterial growth by CLSI method; assay type: functional, organism-based
Pseudomonas aeruginosa = assay: Antibacterial activity against Pseudomonas aeruginosa ATCC 27853 assessed as inhibition of bacterial growth by CLSI method; assay type: functional, organism-based
Candida albicans = assay: Antifungal activity against Candida albicans ATCC 10231 assessed as inhibition of fungal growth by CLSI method; assay type: functional, organism-based
Aspergillus fumigatus = assay: Antifungal activity against Aspergillus fumigatus ATCC 1022 assessed as inhibition of fungal growth by CLSI method; assay type: functional, organism-based
Klebsiella pneumoniae = assay: Antibacterial activity against Klebsiella pneumoniae ATCC BAA1705 assessed as inhibition of bacterial growth by CLSI method; assay type: functional, organism-based
Vero = assay: Cytotoxicity against African green monkey Vero cells assessed as reduction in cell viability incubated for 48 hrs by Neutral red assay; assay type: cell-based; settings: chlorocebus sabaeus
How it was run: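 VERO monkey kidney cells seeded at 25,000 cells/well and incubated 24 h to confluency. Peptide added, then a further 48 h incubation. Viability read by neutral red uptake.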

Compound | IC50 (Cryptococcus neoformans) [µg/mL] | MIC (Cryptococcus neoformans) [µg/mL] | IC50 (Staphylococcus aureus) [µg/mL] | MIC (Staphylococcus aureus) [µg/mL] | IC50 (Enterococcus) [µg/mL] | MIC (Enterococcus) [µg/mL] | IC50 (Escherichia coli) [µg/mL] | IC50 (Pseudomonas aeruginosa) [µg/mL] | MIC (Pseudomonas aeruginosa) [µg/mL] | Activity (Candida albicans) | Activity (Aspergillus fumigatus) | Activity (Klebsiella pneumoniae) | Activity (Vero) [µg/mL] | MIC (Escherichia coli) [µg/mL]
Cl.Cl.N=C(N)NCCC[C@H](NC(=O)[C@H](Cc1c[nH]c2ccccc12)NC(=O)[C@@H](N)Cc1c[nH]c(-c2ccc(-c3ccccc3)cc2)n1)C(=O)NCc1ccccc1 | 1.17 | 5 | 4.44 | 5 | 8.33 | 20 | > 20 | 18.7 | > 20 | inactive | inactive | inactive | > 10 | 
COC(=O)[C@H](CCCNC(=N)N)NC(=O)[C@H](Cc1c[nH]c2ccccc12)NC(=O)[C@H](Cc1c[nH]c(-c2ccc(C)cc2)n1)NC(=O)OC(C)(C)C | 7.66 (≈ 10.9 µM) | > 20 |  |  |  |  |  |  |  | inactive | inactive | inactive | > 10 | 
COC(=O)[C@H](CCCNC(=N)N)NC(=O)[C@H](Cc1c[nH]c2ccccc12)NC(=O)[C@@H](N)Cc1c[nH]c(-c2ccc(C)cc2)n1.Cl.Cl | 8.98 | > 20 |  |  |  |  |  |  |  | inactive | inactive | inactive | > 10 | 
CCCCc1ccc(-c2nc(C[C@H](NC(=O)OC(C)(C)C)C(=O)N[C@@H](Cc3c[nH]c4ccccc34)C(=O)N[C@@H](CCCNC(=N)N)C(=O)OC)c[nH]2)cc1 | 1.99 (≈ 2.68 µM) | 2.5 (≈ 3.36 µM) | 9.29 (≈ 12.5 µM) | 10 (≈ 13.4 µM) | 7.82 (≈ 10.5 µM) | 20 (≈ 26.9 µM) | 17.9 (≈ 24 µM) | > 20 |  | inactive | inactive | inactive | > 10 | > 20
CCCCc1ccc(-c2nc(C[C@H](NC(=O)OC(C)(C)C)C(=O)N[C@@H](Cc3c[nH]c4ccccc34)C(=O)N[C@@H](CCCNC(=N)N)C(=O)NCc3ccccc3)c[nH]2)cc1 | 1.98 (≈ 2.42 µM) | 2.5 (≈ 3.05 µM) | 9.13 (≈ 11.1 µM) | 10 (≈ 12.2 µM) | 7.38 (≈ 9.01 µM) | 10 (≈ 12.2 µM) | > 20 | > 20 |  | inactive | inactive | inactive | > 10 | 
CC(C)(C)OC(=O)N[C@@H](Cc1c[nH]cn1)C(=O)N[C@@H](Cc1c[nH]c2ccccc12)C(=O)N[C@@H](CCCNC(=N)N)C(=O)NCc1ccccc1 (Boc-His-Trp-Arg-NHBn) | > 20 |  |  |  |  |  |  |  |  | inactive | inactive | inactive | > 10 | 
COC(=O)[C@H](CCCNC(=N)N)NC(=O)[C@H](Cc1c[nH]c2ccccc12)NC(=O)[C@H](Cc1c[nH]c(-c2ccc(-c3ccccc3)cc2)n1)NC(=O)OC(C)(C)C | 8.06 (≈ 10.6 µM) | > 20 | 16.3 (≈ 21.3 µM) | > 20 |  |  | > 20 | > 20 |  | inactive | inactive | inactive | > 10 | 
CCc1ccc(-c2nc(C[C@H](N)C(=O)N[C@@H](Cc3c[nH]c4ccccc34)C(=O)N[C@@H](CCCNC(=N)N)C(=O)NCc3ccccc3)c[nH]2)cc1.Cl.Cl | 2.26 | 10 | 18.4 | 20 | 13.5 | 20 | > 20 | > 20 |  | inactive | inactive | inactive | > 10 | 
CCc1ccc(-c2nc(C[C@H](NC(=O)OC(C)(C)C)C(=O)N[C@@H](Cc3c[nH]c4ccccc34)C(=O)N[C@@H](CCCNC(=N)N)C(=O)NCc3ccccc3)c[nH]2)cc1 | 1.5 (≈ 1.9 µM) | 2.5 (≈ 3.16 µM) | 8.93 (≈ 11.3 µM) | 20 (≈ 25.3 µM) | 14.9 (≈ 18.8 µM) | > 20 | > 20 | > 20 |  | inactive | inactive | inactive | > 10 | 
Cc1ccc(-c2nc(C[C@H](N)C(=O)N[C@@H](Cc3c[nH]c4ccccc34)C(=O)N[C@@H](CCCNC(=N)N)C(=O)NCc3ccccc3)c[nH]2)cc1.Cl.Cl | 3.36 | 5 |  |  |  |  |  |  |  | inactive | inactive | inactive | > 10 | 
CCCCc1ccc(-c2nc(C[C@H](N)C(=O)N[C@@H](Cc3c[nH]c4ccccc34)C(=O)N[C@@H](CCCNC(=N)N)C(=O)NCc3ccccc3)c[nH]2)cc1.Cl.Cl | 2.27 | 5 | 4.46 | 10 | 9.99 | 20 | 16.3 | 17.2 | > 20 | inactive | inactive | inactive | > 10 | > 20
COC(=O)[C@H](CCCNC(=N)N)NC(=O)[C@H](Cc1c[nH]c2ccccc12)NC(=O)[C@H](Cc1c[nH]c(-c2ccccc2)n1)NC(=O)OC(C)(C)C | 8.85 (≈ 12.9 µM) | > 20 |  |  |  |  |  |  |  | inactive | inactive | inactive | > 10 | 
CCc1ccc(-c2nc(C[C@H](N)C(=O)N[C@@H](Cc3c[nH]c4ccccc34)C(=O)N[C@@H](CCCNC(=N)N)C(=O)OC)c[nH]2)cc1.Cl.Cl | 1.85 | 2.5 | > 20 |  | > 20 |  | 17.4 | > 20 |  | inactive | inactive | inactive | > 10 | > 20
Cc1ccc(-c2nc(C[C@H](NC(=O)OC(C)(C)C)C(=O)N[C@@H](Cc3c[nH]c4ccccc34)C(=O)N[C@@H](CCCNC(=N)N)C(=O)NCc3ccccc3)c[nH]2)cc1 | 4.34 (≈ 5.59 µM) | 5 (≈ 6.44 µM) | 17.5 (≈ 22.5 µM) | 20 (≈ 25.7 µM) | > 20 |  | > 20 | > 20 |  | inactive | inactive | inactive | > 10 | 
C[C@@H]1[C@H](O)[C@@H](C)/C=C/C=C/C=C/C=C/C=C/C=C/C=C/[C@H](O[C@@H]2O[C@H](C)[C@@H](O)[C@H](N)[C@@H]2O)C[C@@H]2O[C@](O)(C[C@@H](O)C[C@@H](O)[C@H](O)CC[C@@H](O)C[C@@H](O)CC(=O)O[C@H]1C)C[C@H](O)[C@H]2C(=O)O [AMPHOTERICIN B] |  | 1.25 (≈ 1.35 µM) |  |  |  |  |  |  |  |  |  |  |  | 
Cl.Cl.N=C(N)NCCC[C@H](NC(=O)[C@H](Cc1c[nH]c2ccccc12)NC(=O)[C@@H](N)Cc1c[nH]c(-c2ccccc2)n1)C(=O)NCc1ccccc1 | 5.31 | 10 |  |  |  |  |  |  |  | inactive | inactive | inactive | > 10 | 
COC(=O)[C@H](CCCNC(=N)N)NC(=O)[C@H](Cc1c[nH]c2ccccc12)NC(=O)[C@@H](N)Cc1c[nH]c(-c2ccccc2)n1.Cl.Cl | 9.23 | > 20 |  |  |  |  |  |  |  | inactive | inactive | inactive | > 10 | 
COC(=O)[C@H](CCCNC(=N)N)NC(=O)[C@H](Cc1c[nH]c2ccccc12)NC(=O)[C@@H](N)Cc1c[nH]c(-c2ccc(-c3ccccc3)cc2)n1.Cl.Cl | 1.51 | 2.5 | 7.81 | 10 | 13.2 | 20 | > 20 | > 20 |  | inactive | inactive | inactive | > 10 | 
COC(=O)[C@H](CCCNC(=N)N)NC(=O)[C@H](Cc1c[nH]c2ccccc12)NC(=O)[C@@H](N)Cc1c[nH]cn1.Cl.Cl (H-His-Trp-Arg-OMe) | 2.41 | 10 |  |  |  |  |  |  |  | inactive | inactive | inactive | > 10 | 
CCc1ccc(-c2nc(C[C@H](NC(=O)OC(C)(C)C)C(=O)N[C@@H](Cc3c[nH]c4ccccc34)C(=O)N[C@@H](CCCNC(=N)N)C(=O)OC)c[nH]2)cc1 | 9.66 (≈ 13.5 µM) | > 20 |  |  |  |  |  |  |  | inactive | inactive | inactive | > 10 | 
Cl.Cl.N=C(N)NCCC[C@H](NC(=O)[C@H](Cc1c[nH]c2ccccc12)NC(=O)[C@@H](N)Cc1c[nH]cn1)C(=O)NCc1ccccc1 (H-His-Trp-Arg-NHBn) | 4.92 | 10 |  |  |  |  |  |  |  | inactive | inactive | inactive | > 10 | 
CC(C)(C)OC(=O)N[C@@H](Cc1c[nH]c(-c2ccccc2)n1)C(=O)N[C@@H](Cc1c[nH]c2ccccc12)C(=O)N[C@@H](CCCNC(=N)N)C(=O)NCc1ccccc1 | 7.93 (≈ 10.4 µM) | > 20 |  |  |  |  |  |  |  | inactive | inactive | inactive | > 10 | 

— ChEMBL document CHEMBL4831482 (Eur J Med Chem, 2021)
